From ChEMBL document CHEMBL4725352, “Identification of New Nitric Oxide-Donating Peptides with Dual Biofilm Eradication and Antibacterial Activities for Intervention of Device-Related Infections” (J Med Chem, 2020) come the findings set out here.

Active and inactive are the calls of the source. The calls are words filed in the database; no cut-off is given here. Where a SMILES comes first, the peptide text is derived from it. The star is where a group is joined. X1 = COC(=O)[C@H](Cc1ccc(Oc2no[n+]([O-])c2S(=O)(=O)c2ccccc2)cc1)NC(=O)CCCc1cn(CC(=O)*)nn1

In data set [1] the test system is Staphylococcus aureus. Briefly: Antibiofilm activity against Staphylococcus aureus ATCC 6538 infected in mouse assessed as reduction in bacterial infection by measuring colony counts at 0.25 umol/kg, sc administered every 12 hrs for 3 days by plate colony counting assay (reference value: 6.40 +/- 0.28). The settings on record: dose 0.25 µmol/kg. The data set is classed as functional.

In data set [2] the test system is Staphylococcus aureus. Briefly: Antibiofilm activity against Staphylococcus aureus ATCC 6538 assessed as decrease in living bacterial cells in biofilm on bottom of confocal dish at 100 uM incubated for 12 hrs by live-cell fluorescence staining assay. The data set is classed as functional. Summed up: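 S. aureus (10⁸ cfu/mL, 2 mL) cultured one day at 37 °C, 5% CO₂ in confocal dishes, then washed 3× with saline. TSB with compound at 100 µM was added for 12 h. The dish was washed and live-cell fluorescence stained for 15 min. Bottom biofilm was imaged by 3D confocal microscopy.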

Data set [3] has as its system Staphylococcus aureus. Briefly: Induction of NO release in Staphylococcus aureus ATCC 6538 at 10 uM incubated for 4 hrs by Griess assay. The data set is classed as functional, organism-based. Summed up:
(§1)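 Bacteria (10⁸ cfu/mL in saline) incubated with compound at 10 µM for 4 h at 37 °C, 5% CO₂. Cells were centrifuged and lysed, and the lysate centrifuged at 10,000 g for 5 min. Nitrite in the supernatant was measured by Griess reagent at 540 nm against a NaNO₂ standard curve.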

The test system of data set [4] is Staphylococcus aureus. The data set can be described thus: Antibiofilm activity against Staphylococcus aureus ATCC 6538 assessed as dispersion of formed biofilms at 100 uM incubated for 12 hrs by scanning electron microscopy. The format is functional, organism-based. Summed up:
(§2)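 Bacteria (10⁸ cfu/mL) grown on silicon slices in TSB for 24 h. Medium was removed and slices washed 3× with saline. Slices were then incubated 12 h in TSB containing test compound at 100 µM, or TSB alone. Slices were gold-sputtered and imaged by cold field emission SEM.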

The test system of data set [5] is Escherichia coli. Briefly: Antibiofilm activity against Escherichia coli ATCC 8099 assessed as dispersion of formed biofilms at 100 uM incubated for 12 hrs by scanning electron microscopy. The data set is classed as functional, organism-based. A digest of the protocol:
as §2

Data set [6] has as its system Escherichia coli. The data set can be described thus: Antibiofilm activity against Escherichia coli ATCC 8099 assessed as inhibition of biofilm formation at 100 uM incubated for 12 hrs by crystal violet staining assay relative to control. The data set is classed as functional. A digest of the protocol: (§3)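 Bacterial culture (10⁸ cfu/mL) grown 24 h in 96-well plates, then washed 3× with saline. Wells were incubated 12 h with test compound in TSB. Biofilm was fixed with methanol 15 min and stained with 1% crystal violet 5 min at room temperature. Dye was solubilized in ethanol for 30 min at 37 °C and OD read at 600 nm. Compared with vehicle control; mean ± S.D., n = 3.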

For data set [7], the system named is Escherichia coli. Briefly: Induction of NO release in Escherichia coli ATCC 8099 at 10 uM incubated for 4 hrs by Griess assay. The data set is classed as functional, organism-based. Summed up: as §1
The test system of data set [8] is Staphylococcus aureus. The data set can be described thus: Antibiofilm activity against Staphylococcus aureus ATCC 6538 assessed as inhibition of continuous biofilm growth at 100 uM measured every 15 mins for 9 hrs by biofilm dynamic detection assay. The format is functional, organism-based. Summed up:
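S. aureus (10⁸ cfu/mL in TSB) grown one day at 37 °C, 5% CO₂ on a real-time impedance cell analyzer to form biofilm. After saline washes (3×), medium containing compound at 100 µM was added. Biofilm index was recorded every 15 min for 9 h, blank-subtracted and normalized (lowest point 0, highest 1).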

For data set [9], the system named is Staphylococcus aureus. The data set can be described thus: Antibiofilm activity against Staphylococcus aureus ATCC 6538 assessed as inhibition of biofilm formation at 100 uM incubated for 12 hrs by crystal violet staining assay relative to control. The format is functional. A digest of the protocol:
as §3

For data set [10], the system named is Staphylococcus aureus. The data set can be described thus: Antibacterial activity against Staphylococcus aureus ATCC 6538 assessed as killing of living planktonic bacterial cells in supernatant at 100 uM incubated for 12 hrs by OD measurement.
Data set [11] concerns Staphylococcus aureus. The data set can be described thus: Antibiofilm activity against Staphylococcus aureus ATCC 6538 assessed as inhibition of biofilm formation at 100 uM incubated for 12 hrs in presence of NO scavenger PTIO by crystal violet staining assay relative to control. The data set is classed as functional, organism-based.
Data set [12] deals with Staphylococcus aureus. The data set can be described thus: Antimicrobial activity against Staphylococcus aureus ATCC 6538 incubated for 20 hrs by microdilution assay. The data set is classed as functional. On the technique in general: Broth dilution looks for growth in wells or tubes with falling amounts of substance.
Data set [13] concerns Escherichia coli. The data set can be described thus: Antimicrobial activity against Escherichia coli ATCC 8099 incubated for 20 hrs by microdilution assay. The format is functional.
Data set [14] has as its system Escherichia coli. The data set can be described thus: Antibiofilm activity against Escherichia coli ATCC 8099 assessed as inhibition of biofilm formation at 100 uM incubated for 12 hrs in presence of NO scavenger PTIO by crystal violet staining assay relative to control. The data set is classed as functional, organism-based.
The subject of data set [15] is Staphylococcus aureus. The data set can be described thus: Antibiofilm activity against Staphylococcus aureus ATCC 6538 infected in mouse assessed as reduction in bacterial inflammation in vicinity tissues of implanted site at 0.25 umol/kg, sc administered every 12 hrs for 3 days by H and E staining based assay. The format is functional, organism-based. The settings on record: dose 0.25 µmol/kg. A digest of the protocol:
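Mouse PDMS-implant S. aureus biofilm model dosed 0.25 µmol/kg sc in 5% DMSO/saline every 12 h for 3 days. Muscle tissue near the implant site was fixed 24 h, paraffin-embedded, sectioned and H&E stained to assess bacterial spread.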

Data set [16] concerns Staphylococcus aureus. Briefly: Antibiofilm activity against Staphylococcus aureus ATCC 6538 assessed as inhibition of continuous biofilm growth at 100 uM incubated for 1-2 hrs by biofilm dynamic detection assay. The note with it: time hrs 1-2. The data set is classed as functional, organism-based. A digest of the protocol:
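S. aureus biofilm grown 24 h at 37 °C, 5% CO₂ from 10⁸ cfu/mL in TSB while impedance was recorded in real time (xCELLigence RTCA). Supernatant removed, saline-washed three times, then compound added at 100 µM in TSB. Biofilm index read every 15 min for 9 h, blank subtracted and normalised 0–1, compared with TSB control.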

The subject of data set [17] is Cell membrane. The data set can be described thus: Induction of cell membrane rupture in Escherichia coli ATCC 8099 assessed as induction of cell content spillage at 200 uM incubated for 60 mins by scanning electron microscopy. A digest of the protocol: (§4)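 Bacteria incubated in TSB alone or TSB with compound at 200 µM for 60 min. Cells were pelleted, fixed in 4% paraformaldehyde, dropped onto silicon slices, gold-sputtered and imaged by cold field emission SEM.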

For data set [18], the system named is Staphylococcus aureus. The data set can be described thus: Induction of NO release in CDNB-pretreated Staphylococcus aureus ATCC 6538 at 10 uM incubated for 4 hrs by Griess assay. The data set is classed as functional, organism-based. A digest of the protocol: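 S. aureus (10⁸ cfu/mL in saline) pretreated with 100 µM CDNB for 0.5 h at 37 °C, then pelleted. Cells were incubated with compound at 10 µM in saline for 4 h. After lysis, nitrite was quantified by Griess reagent at 540 nm against a NaNO₂ standard curve.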
A general note: Griess reagent forms a coloured azo dye with nitrite.

A short description of data set [19]: Toxicity in rat assessed as effect on blood as effect on blood pressure at 0.172 umol/kg, sc measured after 6 hrs post dose by non-invasive blood pressure monitoring. The format is organism-based. The note with it: in vivo, dose 0.172 µmol/kg. Summed up:
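Healthy rats given a single sc dose of 0.172 µmol/kg in aqueous solution, with saline as control. Tail-artery blood pressure measured non-invasively at 0, 1, 3 and 6 h.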

The test system of data set [20] is Staphylococcus aureus. Briefly: Antibiofilm activity against Staphylococcus aureus ATCC 6538 infected in mouse assessed as reduction in skin ulceration near implanted site at 0.25 umol/kg, sc administered every 12 hrs for 3 days. The data set is classed as functional, organism-based. The settings on record: dose 0.25 µmol/kg. Summed up: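 Mouse PDMS-implant S. aureus biofilm model (biofilm-coated slices placed subcutaneously in the back). Dosing was 0.25 µmol/kg sc in 5% DMSO/saline every 12 h for 3 days. Skin at the implant site was photographed every 12 h after implantation for ulceration.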

Data set [21] has as its system Cell membrane. The data set can be described thus: Induction of cell membrane rupture in Escherichia coli […] ATCC 8099 at 200 uM incubated for 60 mins by scanning electron microscopy. The data set is classed as subcellular. A digest of the protocol:
as §4

The test system of data set [22] is Cell membrane. Briefly: Induction of cell membrane rupture in Staphylococcus aureus ATCC 6538 assessed as induction of cell content spillage at 200 uM incubated for 60 mins by scanning electron microscopy. A digest of the protocol: as §4
Another data set deals with Erythrocyte. Briefly: Induction of hemolysis in mouse erythrocytes incubated for 3 hrs. The format is cell-based. A digest of the protocol:
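2% erythrocyte suspension from mouse blood, mixed with sample in 0.9% NaCl. Controls were saline (negative) and water (positive). Incubated 3 h at 37 °C, 5% CO₂; hemolysis degree calculated by standard curve. Dose-dependent series; HC₅₀ derived.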

Data set [23] deals with Cell membrane. Briefly: Induction of cell membrane rupture in Staphylococcus aureus ATCC 6538 at 200 uM incubated for 60 mins by scanning electron microscopy. A digest of the protocol: as §4
Data set [24] has as its system Staphylococcus aureus. Briefly: Antibiofilm activity against Staphylococcus aureus ATCC 6538 infected in mouse assessed as reduction in bacterial infection by measuring colony counts at 0.25 umol/kg, sc administered every 12 hrs for 3 days co-treated with 0.25 umol/kg NO scavenger PTIO by plate colony counting assay (reference value: 6.40 +/- 0.28). The format is functional. The note with it: dose 0.25 µmol/kg.

Turning to `COC(=O)[C@@H](N)Cc1ccc(Oc2no[n+]([O-])c2S(=O)(=O)c2ccccc2)cc1`, the Activity in the data set with Staphylococcus aureus [1] was 4.91 log10CFU. In the data set with Staphylococcus aureus [2], the inhibition (in general, how much of the control response was suppressed) is “Active”. In addition, the outcome in the data set with Staphylococcus aureus [3], with Staphylococcus aureus [4], in the data set with Escherichia coli [5] and in the data set on Escherichia coli [7] was Active. In addition, the inhibition at 100 µM is 81.2% in the data set with Escherichia coli [6] and 44.4% with Staphylococcus aureus [9]. The inhibition result in the data set with Staphylococcus aureus [8], in the data set on Staphylococcus aureus [11] and in the data set on Escherichia coli [14] was “inactive” throughout. Besides, the outcome in the data set on Staphylococcus aureus [10] was inactive. For the same molecule, the MIC in the data set with Staphylococcus aureus [12] and against Escherichia coli [13] was more than 50 µM in each case.
Turning to `CC(=O)OCC1=C(C(=O)O)N2C(=O)[C@@H](NC(=O)CCC[C@@H](N)C(=O)O)[C@H]2SC1` [CEPHALOSPORIN C], the Activity with Staphylococcus aureus [1] amounted to 4.97 log10CFU. The inhibition entry in the data set with Staphylococcus aureus [2] is “inactive”. In addition, the inhibition result in the data set with Staphylococcus aureus [15] and in the data set with Staphylococcus aureus [16] was “Active” each time.
In the case of `CC[C@H](C)[C@H](NC(=O)[C@H](CCCCN)NC(=O)[C@H](CC(C)C)NC(=O)[C@H](C)NC(=O)CNC(=O)[C@H](CC(N)=O)NC(=O)[C@H](CC(C)C)NC(=O)[C@@H](NC(=O)[C@H](CCCCN)NC(=O)[C@H](CCCCN)NC(=O)[C@H](Cc1c[nH]c2ccccc12)NC(=O)[C@H](Cc1ccccc1)NC(=O)[C@H](CCCCN)NC(=O)[C@H](CCCNC(=N)N)NC(=O)[C@H](CCCNC(=N)N)NC(=O)[C@@H](NC(=O)Cn1cc(CCCC(=O)N[C@@H](Cc2ccc(Oc3no[n+]([O-])c3S(=O)(=O)c3ccccc3)cc2)C(=O)OC)nn1)[C@@H](C)O)C(C)C)C(=O)N[C@@H](C)C(=O)N1CCC[C@H]1C(=O)N[C@@H](Cc1ccccc1)C(=O)N[C@@H](CC(C)C)C(=O)N[C@@H](CC(C)C)C(=O)NCC(=O)O` (X1-TRRKFWKKVLNGALKIAPFLLG-OH), the Activity in the data set on Staphylococcus aureus [1] is 4.54 log10CFU; in data set [19] it was “Non-Toxic”; in the data set with Staphylococcus aureus [24], 5.92 log10CFU. Moreover, the inhibition at 100 µM worked out at 100% with Staphylococcus aureus [2], 80.9% in the data set with Escherichia coli [6] and 64.1% in the data set with Staphylococcus aureus [9]. Further, the result in the data set with Cell membrane [17], with Staphylococcus aureus [3], in the data set on Staphylococcus aureus [20], in the data set with Staphylococcus aureus [4], in the data set on Escherichia coli [5] and in the data set on Escherichia coli [7] was Active. Also, the outcome in the data set with Cell membrane [21], with Cell membrane [22], in the data set with Cell membrane [23] and in the data set on Staphylococcus aureus [10] was Active. The inhibition result in the data set on Staphylococcus aureus [15] and in the data set on Staphylococcus aureus [8] was “Active” each time. For the same molecule, the result with Staphylococcus aureus [18] was inactive. Besides, the IC50 – broadly, the midpoint of a concentration-inhibition curve – in the data set on Erythrocyte was more than 380 µM. In addition, the inhibition result with Staphylococcus aureus [11] and with Escherichia coli [14] was “inactive” in each case. In addition, the MIC against Staphylococcus aureus [12] and against Escherichia coli [13] was more than 50 µM in each case.
Consider H-TRRKFWKKVLNGALKIAPFLLG-OH, for which the Activity with Staphylococcus aureus [1] was determined as 5.4 log10CFU. The inhibition entry with Staphylococcus aureus [2], in the data set on Staphylococcus aureus [15] and in the data set on Staphylococcus aureus [16] was “Active” throughout. Moreover, the result in the data set on Staphylococcus aureus [4] and in the data set on Escherichia coli [5] was inactive. Besides, the inhibition result with Escherichia coli [6] and in the data set on Staphylococcus aureus [9] was “inactive” each time. The MIC in the data set on Staphylococcus aureus [12] and against Escherichia coli [13] was more than 50 µM each time.
